Results published in ChEMBL document CHEMBL1921722, “In vitro and in vivo evaluation of select kahalalide F analogs with antitumor and antifungal activities” (Bioorg Med Chem, 2011).
Active and inactive are the calls of the source.

What was measured:
SF-295 [1] = assay: Antitumor activity against human SF295 cells xenografted in mouse assessed as tumor cell killing at 2.35 mg/kg, ip qd for 4 days by MTT assay; assay type: functional, organism-based; set-up: dose 2.35 mg/kg
TK-10 [2] = assay: Cytotoxicity against human TK10 cells by sulforhodamine B assay; assay type: functional; settings: for TGI: read-out: pTGI (converted)
Method in brief: (§1)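 NCI Developmental Therapeutics Program 60-cell-line human tumor panel screen, run at NCI. A single-concentration pre-screen was followed by a five-concentration dose-response in 10-fold steps. GI50 is the concentration that reduces growth of treated cells to half that of untreated control cells. TGI is the concentration that completely halts growth.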

NCI-H522 [3] = assay: Antitumor activity against human NCI-H522 cells xenografted in mouse assessed as tumor cell killing at 2.35 mg/kg, ip qd for 4 days by MTT assay; assay type: functional, organism-based; set-up: dose 2.35 mg/kg
OVCAR-5 [4] = assay: Cytotoxicity against human OVCAR5 cells assessed as cell growth at 80 uM by sulforhodamine B assay relative to control; assay type: functional; settings: read-out: Activity
SK-OV-3 = assay: Cytotoxicity against human SKOV3 cells by sulforhodamine B assay; assay type: functional; method in brief: as §1
CCRF-CEM [5] = assay: Cytotoxicity against human CCRF-CEM cells by sulforhodamine B assay; assay type: functional
Method in brief: (§2)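 Run at NCI in the DTP 60-cell-line human tumor panel by standard procedure. Compounds were first screened at a single concentration, then tested at five tenfold-spaced concentrations. GI50 is the concentration reducing treated-cell growth to half that of untreated controls; TGI is the concentration completely halting growth.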

UO-31 = assay: Cytotoxicity against human UO31 cells assessed as cell growth at 800 nM by sulforhodamine B assay relative to control; assay type: functional; settings: read-out: Activity
UACC-62 [6] = assay: Antitumor activity against human UACC62 cells xenografted in mouse assessed as tumor cell killing at 2.35 mg/kg, ip qd for 4 days by MTT assay; assay type: functional, organism-based; set-up: dose 2.35 mg/kg
CCRF-CEM [7] = assay: Cytotoxicity against human CCRF-CEM cells assessed as cell growth at 80 uM by sulforhodamine B assay relative to control; assay type: functional; settings: read-out: Activity
DU-145 = assay: Cytotoxicity against human DU145 cells assessed as cell growth at 80 uM by sulforhodamine B assay relative to control; assay type: functional; settings: read-out: Activity
UACC-257 = assay: Cytotoxicity against human UACC257 cells assessed as cell growth at 8 nM by sulforhodamine B assay relative to control; assay type: functional; settings: read-out: Activity
SR [8] = assay: Cytotoxicity against human SR cells assessed as cell growth at 80 uM by sulforhodamine B assay relative to control; assay type: functional; settings: read-out: Activity
CCRF-CEM [9] = assay: Cytotoxicity against human CCRF-CEM cells assessed as cell growth at 8 uM by sulforhodamine B assay relative to control; assay type: functional; settings: read-out: Activity
CCRF-CEM [10] = assay: Cytotoxicity against human CCRF-CEM cells assessed as cell growth at 8 nM by sulforhodamine B assay relative to control; assay type: functional; settings: read-out: Activity
SR [11] = assay: Cytotoxicity against human SR cells assessed as cell growth at 8 uM by sulforhodamine B assay relative to control; assay type: functional; settings: read-out: Activity
TK-10 [12] = assay: Cytotoxicity against human TK10 cells assessed as cell growth at 80 nM by sulforhodamine B assay relative to control; assay type: functional; settings: read-out: Activity
CCRF-CEM [13] = assay: Cytotoxicity against human CCRF-CEM cells assessed as cell growth at 800 nM by sulforhodamine B assay relative to control; assay type: functional; settings: read-out: Activity
OVCAR-5 [14] = assay: Antitumor activity against human OVCAR5 cells xenografted in mouse assessed as tumor cell killing at 2.35 mg/kg, ip qd for 4 days by MTT assay; assay type: functional, organism-based; set-up: dose 2.35 mg/kg
KM12 = assay: Cytotoxicity against human KM12 cells by sulforhodamine B assay; assay type: functional; method in brief: as §1
SF-268 = assay: Cytotoxicity against human SF268 cells assessed as cell growth at 80 uM by sulforhodamine B assay relative to control; assay type: functional; settings: read-out: Activity
Hs-578T = assay: Cytotoxicity against human Hs578T cells assessed as cell growth at 80 uM by sulforhodamine B assay relative to control; assay type: functional; settings: read-out: Activity
UACC-62 [15] = assay: Cytotoxicity against human UACC62 cells assessed as cell growth at 8 uM by sulforhodamine B assay relative to control; assay type: functional; settings: read-out: Activity
A549 = assay: Cytotoxicity against human A549 cells assessed as cell growth at 80 uM by sulforhodamine B assay relative to control; assay type: functional; settings: read-out: Activity; method in brief: as §2
LOX IMVI = assay: Antitumor activity against human LOXIMVI cells xenografted in mouse assessed as tumor cell killing at 4.7 mg/kg, ip qd for 4 days by MTT assay; assay type: functional, organism-based; set-up: dose 4.7 mg/kg
Method in brief: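 Hollow-fiber assay in mice. Tumor lines were grown in RPMI-1640 with 10% FBS and 2 mM glutamine. Cells at 2 × 10^6 cells/ml were loaded into 1 mm PVDF fibers (500,000 Da cutoff), heat-sealed at 2 cm and held 24–48 h at 37 °C, 5% CO2 before implantation. Compound was given IP. Fibers were collected the day after the fourth treatment for MTT (OD 540 nm, group means). A ≥50% cut in percent net growth versus vehicle counted as positive.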

CCRF-CEM [16] = assay: Cytotoxicity against human CCRF-CEM cells assessed as cell growth at 80 nM by sulforhodamine B assay relative to control; assay type: functional; settings: read-out: Activity
MDA-MB-435 [17] = assay: Antitumor activity against human MDA-MB-435 cells xenografted in mouse assessed as tumor cell killing at 2.35 mg/kg, ip qd for 4 days by MTT assay; assay type: functional, organism-based; set-up: dose 2.35 mg/kg
NCI-H522 [18] = assay: Antitumor activity against human NCI-H522 cells xenografted in mouse assessed as tumor cell killing at 3.1 mg/kg, ip qd for 4 days by MTT assay; assay type: functional, organism-based; set-up: dose 3.1 mg/kg
CAKI-1 [19] = assay: Cytotoxicity against human Caki1 cells assessed as cell growth at 8 nM by sulforhodamine B assay relative to control; assay type: functional; settings: read-out: Activity
SF-295 [20] = assay: Antitumor activity against human SF295 cells xenografted in mouse assessed as tumor cell killing at 3.1 mg/kg, ip qd for 4 days by MTT assay; assay type: functional, organism-based; set-up: dose 3.1 mg/kg
CAKI-1 [21] = assay: Cytotoxicity against human Caki1 cells assessed as cell growth at 800 nM by sulforhodamine B assay relative to control; assay type: functional; settings: read-out: Activity
CAKI-1 [22] = assay: Cytotoxicity against human Caki1 cells assessed as cell growth at 80 uM by sulforhodamine B assay relative to control; assay type: functional; settings: read-out: Activity
MDA-MB-435 [23] = assay: Antitumor activity against human MDA-MB-435 cells xenografted in mouse assessed as tumor cell killing at 3.1 mg/kg, ip qd for 4 days by MTT assay; assay type: functional, organism-based; set-up: dose 3.1 mg/kg
UACC-62 [24] = assay: Antitumor activity against human UACC62 cells xenografted in mouse assessed as tumor cell killing at 3.1 mg/kg, ip qd for 4 days by MTT assay; assay type: functional, organism-based; set-up: dose 3.1 mg/kg
CAKI-1 [25] = assay: Cytotoxicity against human Caki1 cells by sulforhodamine B assay; assay type: functional; method in brief: as §2
CAKI-1 [26] = assay: Cytotoxicity against human Caki1 cells assessed as cell growth at 8 uM by sulforhodamine B assay relative to control; assay type: functional; settings: read-out: Activity
CAKI-1 [27] = assay: Cytotoxicity against human Caki1 cells assessed as cell growth at 80 nM by sulforhodamine B assay relative to control; assay type: functional; settings: read-out: Activity
U-251 = assay: Antitumor activity against human U251 cells xenografted in mouse assessed as tumor cell killing at 3.1 mg/kg, ip qd for 4 days by MTT assay; assay type: functional, organism-based; set-up: dose 3.1 mg/kg
[28] = read-out: pLC50 (the source's name) (converted)

Row | SMILES | GI50 (TK-10 [2]) [µM] | TGI (TK-10 [2]) [µM] | growth at 80 µM (OVCAR-5 [4]) [%] | GI50 (SK-OV-3; read-out: GI50) [µM] | TGI (SK-OV-3; read-out: TGI) [µM] | GI50 (SK-OV-3; read-out: pGI50 (converted)) [µM] | TGI (SK-OV-3; read-out: pTGI (converted)) [µM] | growth at 0.8 µM (UO-31) [%] | growth at 80 µM (DU-145) [%] | growth at 0.008 µM (UACC-257) [%] | growth at 8 µM (SR [11]) [%] | growth at 0.08 µM (TK-10 [12]) [%] | GI50 (KM12; read-out: GI50) [µM] | GI50 (KM12; read-out: pGI50 (converted)) [µM] | growth at 80 µM (Hs-578T) [%] | growth at 8 µM (UACC-62 [15]) [%] | growth at 80 µM (A549) [%] | Activity (LOX IMVI) | other results
1 | C/C=C1\NC(=O)[C@H](Cc2ccccc2)NC(=O)[C@@H](C(C)C)NC(=O)[C@@H]([C@@H](C)CC)NC(=O)[C@H](NC(=O)[C@H](NC(=O)[C@H](CCCNCc2ccc(N3CCOCC3)cc2)NC(=O)[C@H]2CCCN2C(=O)[C@H](NC(=O)[C@@H](NC(=O)[C@@H](NC(=O)[C@H](NC(=O)CCCC(C)C)C(C)C)[C@@H](C)O)C(C)C)C(C)C)[C@@H](C)CC)[C@@H](C)OC(=O)[C@H](C(C)C)NC1=O | 1.48 | 2.82 | -47 | 0.178 | 0.415 | 0.178 | 0.417 | 96 | -73 | 101 | 15 | 96 | 0.201 | 0.2 | -40 | -100 | 4 | inactive | Activity (SF-295 [1]): inactive; LC50 (TK-10 [2]): 5.37 µM; Activity (NCI-H522 [3]): inactive; GI50 (CCRF-CEM [5]): 22.9 µM; CC50 (CCRF-CEM [5]; [28]): > 75.9 µM; TGI (CCRF-CEM [5]; read-out: pTGI (converted)): 39.8 µM; Activity (UACC-62 [6]): inactive; growth at 80 µM (CCRF-CEM [7]): -31%; growth at 80 µM (SR [8]): -7%; growth at 8 µM (CCRF-CEM [9]): 82%; growth at 0.008 µM (CCRF-CEM [10]): 122%; growth at 0.8 µM (CCRF-CEM [13]): 128%; Activity (OVCAR-5 [14]): inactive; LC50 (KM12): > 75.9 µM; growth at 80 µM (SF-268): 18%; growth at 0.08 µM (CCRF-CEM [16]): 123%; Activity (MDA-MB-435 [17]): inactive
2 | C/C=C1\NC(=O)[C@H](Cc2ccccc2)NC(=O)[C@@H](C(C)C)NC(=O)[C@@H]([C@@H](C)CC)NC(=O)[C@H](NC(=O)[C@H](NC(=O)[C@H](CCCNCc2ccc(F)c(C)c2)NC(=O)[C@H]2CCCN2C(=O)[C@H](NC(=O)[C@@H](NC(=O)[C@@H](NC(=O)[C@H](NC(=O)CCCC(C)C)C(C)C)[C@@H](C)O)C(C)C)C(C)C)[C@@H](C)CC)[C@@H](C)OC(=O)[C@H](C(C)C)NC1=O | 1.48 | 2.88 | -98 | 0.173 | 0.37 | 0.174 | 0.372 | 92 | -91 | 102 | -50 | 105 | 0.155 | 0.155 | -30 | -98 | 1 | inactive | Activity (NCI-H522 [18]): inactive; LC50 (SK-OV-3): 0.891 µM; growth at 0.008 µM (CAKI-1 [19]): 130%; Activity (SF-295 [20]): inactive; growth at 0.8 µM (CAKI-1 [21]): 103%; growth at 80 µM (CAKI-1 [22]): -56%; Activity (MDA-MB-435 [23]): inactive; Activity (UACC-62 [24]): inactive; GI50 (CAKI-1 [25]): 1.45 µM; CC50 (CAKI-1 [25]; [28]): 4.79 µM; TGI (CAKI-1 [25]; read-out: pTGI (converted)): 2.63 µM; growth at 8 µM (CAKI-1 [26]): -86%; TGI (KM12; read-out: TGI): 0.328 µM; TGI (KM12; read-out: pTGI (converted)): 0.331 µM; growth at 0.08 µM (CAKI-1 [27]): 150%; Activity (U-251): inactive
